# According to publication PMC3240942 (Molecular cell, 2011):
# Where no end group is shown, it is not given here.
# T1: Sirt1 (Mus musculus, UniProt Q923E4)
# T1 sequence (Q923E4 1-737): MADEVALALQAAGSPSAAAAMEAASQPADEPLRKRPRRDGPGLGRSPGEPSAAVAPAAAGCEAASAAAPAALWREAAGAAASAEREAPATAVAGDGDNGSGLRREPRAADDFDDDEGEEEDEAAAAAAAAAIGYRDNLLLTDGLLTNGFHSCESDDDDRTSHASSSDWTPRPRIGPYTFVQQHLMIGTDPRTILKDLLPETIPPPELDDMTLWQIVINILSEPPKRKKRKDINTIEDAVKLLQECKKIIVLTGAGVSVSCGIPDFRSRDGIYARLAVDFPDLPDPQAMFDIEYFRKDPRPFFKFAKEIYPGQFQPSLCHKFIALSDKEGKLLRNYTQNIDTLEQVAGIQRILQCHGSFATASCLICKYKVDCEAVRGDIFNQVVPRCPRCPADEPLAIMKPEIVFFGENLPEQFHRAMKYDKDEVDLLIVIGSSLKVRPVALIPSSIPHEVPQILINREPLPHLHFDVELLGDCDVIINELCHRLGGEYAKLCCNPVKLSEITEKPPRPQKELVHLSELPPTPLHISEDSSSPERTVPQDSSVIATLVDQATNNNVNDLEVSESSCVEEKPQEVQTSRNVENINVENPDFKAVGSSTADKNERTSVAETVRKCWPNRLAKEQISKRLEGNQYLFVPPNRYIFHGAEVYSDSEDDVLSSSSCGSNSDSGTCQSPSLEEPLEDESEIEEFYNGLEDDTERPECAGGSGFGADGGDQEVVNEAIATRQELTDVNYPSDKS
# T2: Sirt1 deacetylase core (Core, a.a. 184-510) (mouse, UniProt Q923E4 184-510)
# T2 sequence (looked up): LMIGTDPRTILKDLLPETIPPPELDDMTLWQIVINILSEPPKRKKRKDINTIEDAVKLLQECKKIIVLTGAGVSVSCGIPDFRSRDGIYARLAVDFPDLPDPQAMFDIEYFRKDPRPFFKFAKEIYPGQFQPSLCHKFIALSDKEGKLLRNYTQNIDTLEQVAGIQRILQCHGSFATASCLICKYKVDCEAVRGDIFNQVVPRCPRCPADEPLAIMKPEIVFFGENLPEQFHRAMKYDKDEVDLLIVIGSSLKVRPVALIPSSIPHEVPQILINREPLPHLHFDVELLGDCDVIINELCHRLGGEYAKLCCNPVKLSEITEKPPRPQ
# Key:
# [1] = target: T1, Sirt1; assay: Sirt1 deacetylase activity against Ac-p53, peptide added in trans; assay type: biochemical; details: Figure S2G
# [2] = tested on: Sirt6; assay: Fluorometric Sirt6 deacetylase assay; assay type: biochemical; details: 150 μM peptide, CycLex SIRT6 fluorometric kit; N=4
# In short: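 His-tagged Sirt6 was assayed with the CycLex SIRT6 fluorometric kit. Kit buffer was replaced by 50 mM HEPES pH 7.0, 1 mM DTT, 10 mM MgCl2, 200 mM NaCl plus protease/phosphatase inhibitors. WT or GPDR-mutant ESA peptide (150 μM) or no peptide was present. N=4; mean ± s.e.m.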
# [3] = target: T1, Sirt1; assay: Lineweaver-Burk kinetics of Sirt1; assay type: biochemical; details: against both Ac-H4 and NAD+; Lineweaver-Burk plot
# In short: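 His-Sirt1 (2 μg) was pre-incubated 5 min at room temperature in HEPES pH 7.0 buffer with mutant ESA peptide at 0, 60, 120 or 240 μM. Ac-K16 H4 fluorogenic dipeptide was varied at 500 μM NAD+, or NAD+ was varied at 100 μM substrate. Reactions ran 25 min at 37 °C and were stopped with nicotinamide developer; ex 355/em 460 nm, no-NAD+ blank subtracted. Triplicates. Kis/Kii came from a double-reciprocal noncompetitive model fit, Km from the same analysis, kcat from a Michaelis–Menten fit.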
# [4] = tested on: deacetylase core; assay: Pull-down of deacetylase core with immobilized GPDR-ESA peptide; assay type: binding, mouse; details: streptavidin pull-down, Figure S2E top
# In short: (§1)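 Biotinylated peptide (mutant ESA or acetyl-H4) was bound to streptavidin agarose for 1 h at room temperature, washed, and held in PBS/1% Triton X-100. Beads (30 μl) took 2 μg GST-fused or His-tagged protein for 2 h at room temperature. Beads were washed with PBS/1% Triton/200 mM NaCl and eluted in β-ME SDS buffer at 95 °C for 10 min. Blots ran on 4–12% SDS-PAGE; biotin-only beads were the control.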
# [5] = tested on: ESA-deacetylase core interaction; assay: Competition of the ESA-deacetylase core interaction; assay type: binding, mouse; details: competing GPDR-ESA peptide (Figure S2E) or 2 μg GST-LZ (N=5)
# In short: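 Biotinylated ESA peptide (100 μl at 300 nmole/ml) bound to 1 ml streptavidin agarose for 1 hr at room temperature, washed with PBS, and resuspended in PBS/1% Triton X-100 with protease inhibitors. 30 μl beads incubated 2 hrs at room temperature with deacetylase core and competitor. Biotin-only beads as negative control. Bound core quantified by immunoblot, N=5, mean ± s.e.m.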
# [6] = tested on: Lys 382 acetylated-p53 (Ac-p53); assay: Deacetylation of Lys 382 acetylated-p53 by recombinant WT/mutant Sirt1; assay type: biochemical, mouse Sirt1; details: recombinant Sirt1 2 μg, acetylated GST-p53 0.2 μg, 0.5 mM NAD+, pH 7.0, 37 °C; immunoblot
# In short: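 Recombinant His-tagged WT or C-terminally truncated/point-mutant mouse Sirt1 (2 μg) incubated with acetylated GST-p53 (0.2 μg) and 0.5 mM NAD+ in 50 mM HEPES pH 7.0, 1 mM DTT, 10 mM MgCl2, 200 mM NaCl plus protease/phosphatase inhibitors. Reactions ran at 37 °C for indicated times and were stopped with SDS sample buffer. Read-out: immunoblot with acetyl-K382 p53 antibody; loading checked by Coomassie, Ponceau S or Western blot.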
# [7] = tested on: [3H]Ac-histone H4; assay: [3H]Ac-histone H4 deacetylation, O-[3H]acetyl-ADP-ribose scintillation counting; assay type: biochemical; details: [3H]Ac-histone H4 substrate; N=4; "almost"
# In short: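 WT or mutant recombinant Sirt1 (including ΔESA, G644P, D650R, G644P/D650R) was reacted with [3H]acetyl-histone H4. Activity was quantified by scintillation counting of released O-[3H]acetyl-ADP-ribose. N=4; mean ± s.e.m.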
# [8] = target: T1, Sirt1; assay: Sirt1 deacetylase activity in presence of GST-LZ; assay type: biochemical; details: compared to GST alone, Figure S3B
# [9] = tested on: deacetylase core; assay: GST pull-down of deacetylase core with GST-LZ or GST-ESA; assay type: binding, mouse; details: GST pull-down, GST-LZ vs GST-ESA
# In short: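 His-tagged deacetylase core (a.a. 184-510) incubated with GST, GST-ESA or GST-LZ (DBC1 LZ, a.a. 243-264), 2 μg of each. Unbound protein washed off on micro-spin columns with PBS/1% Triton X-100/200 mM NaCl. Elution in SDS buffer with β-ME at 95 °C for 10 min; 4–12% gradient SDS-PAGE and Western blot for bound core and GST fusions.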
# [10] = target: T2, Sirt1 deacetylase core (Core, a.a. …); assay: pull-down
# [11] = Pull-down of GST fusion proteins with immobilized GPDR-ESA peptide; assay type: binding; details: Figure S2F
# In short: as §1
# [12] = tested on: native Ac-histone H3; assay: Deacetylation of native Ac-histone H3 by recombinant Sirt1; assay type: biochemical
# [13] = tested on: p53; assay: Deacetylation of p53 in transfected H1299 cells; assay type: cell-based; details: co-transfected with p53
# In short: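 H1299 cells were transiently co-transfected with a p53 vector and a WT or ΔESA Sirt1 vector; empty vector was the negative control. Acetylated p53 was detected by immunoblot with an acetyl-K382-specific antibody.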
# [14] = tested on: p53 target genes p21, PUMA and Bim; assay: Expression of p53 target genes in H1299 cells; assay type: cell-based; details: co-expressed p53
# In short: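 H1299 cells transiently co-transfected with a p53 expression vector and a WT or ΔESA Sirt1 expression vector; empty vector as control. Levels of the p53-activated genes p21, PUMA and Bim were then visualized.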
# [15] = tested on: Flag-p65 (NF-κB); assay: Co-immunoprecipitation of Sirt1 with Flag-p65 in Hela cells; assay type: cell-based; details: V5-tagged Sirt1
# In short: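 Transient co-transfection of HeLa cells with Flag-NF-κB p65 plus V5-tagged full-length or ΔESA Sirt1. p65 was pulled down with anti-Flag, and bound Sirt1 was detected by anti-V5 immunoblot alongside input levels.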
# [16] = tested on: GST-Ac-p53; assay: Pull-down of Sirt1 / core fragments with GST-Ac-p53; assay type: binding; details: in vitro pull-down
# In short: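 In vitro pull-downs with GST-Ac-p53 or GST alone as negative control. Recombinant Flag-tagged full-length or ΔESA (a.a. 631-655 deleted) Sirt1 pulled down with anti-Flag, bound GST-Ac-p53 detected by GST immunoblot, and Sirt1 shown by Coomassie. Alternatively, core (a.a. 184-510) or Core-ESA with GST-Ac-p53 (2 μg each) in GST pull-down, bound core detected by Sirt1 immunoblot.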
# [17] = tested on: Ac-H3; assay: Interaction of Sirt1 with Ac-H3 purified from Hela cells; assay type: binding; details: Figure S3A
# [18] = tested on: Ac-H4; assay: Interaction of Sirt1 with Ac-H4 purified from Hela cells; assay type: binding; details: Figure S3A
molecule,measurement,setting,value
"GPDR-ESA peptide: ESA peptide containing a mutation of two residues, G644P and D650R (GPDR) (QYLFVPPNRYIFHPAEVYSRSEDDV; also: biotinylated, position not given here)",inhibition of Sirt1 activity against Ac-p53,[1],also inhibited Sirt1 activity against Ac-p53
same,effect on Sirt6 activity,[2],had no effect on Sirt6 activity
same,mode of inhibition,[3],noncompetitive inhibitor
same,binding to deacetylase core,[4],also bound to the deacetylase core
same,inhibition of ESA-deacetylase core interaction,[5],ESA-deacetylase core interaction was inhibited
GPDR: Sirt1 with a double mutation G644P and D650R,deacetylase activity against Ac-p53,[6],very little deacetylase activity
same,fold reduction of Sirt1 activity,[7],~10 fold
"GST-LZ: LZ domain of DBC1 (a.a. 243-264) fused to GST (LQRRYRSLLVPSDFLSVHLSWL; also: fused to GST, end not given here)",inhibition of ESA-deacetylase core interaction,[5],prevented the ESA-deacetylase core interaction
same,reduction of Sirt1 deacetylase activity,[8],significantly reduced Sirt1 deacetylase activity
same,relative strength of interaction with deacetylase core,[9],stronger than the ESA-deacetylase core interaction
"QYLFVPPNRYIFHGAEVYSDSEDDV (domain or fragment, mouse, UniProt Q923E4 631-655, looked up) [GST-ESA (ESA fused to GST)]",binding result,[10],binds
"GST-Sirtuin domain: GST fused to Sirtuin domain (a.a. 236-490) (protein, left off: GST, end not stated, kept) EDAVKLLQECKKIIVLTGAGVSVSCGIPDFRSRDGIYARLAVDFPDLPDPQAMFDIEYFRKDPRPFFKFAKEIYPGQFQPSLCHKFIALSDKEGKLLRNYTQNIDTLEQVAGIQRILQCHGSFATASCLICKYKVDCEAVRGDIFNQVVPRCPRCPADEPLAIMKPEIVFFGENLPEQFHRAMKYDKDEVDLLIVIGSSLKVRPVALIPSSIPHEVPQILINREPLPHLHFDVELLGDCDVIINELCHRLGGEYA",binding to immobilized GPDR-ESA peptide,[11],bound to the GPDR-ESA peptide
"ΔESA Sirt1: Sirt1 with the 25 a.a. ESA region (a.a. 631-655) deleted (protein, left off: V5, end not stated, kept) MADEVALALQAAGSPSAAAAMEAASQPADEPLRKRPRRDGPGLGRSPGEPSAAVAPAAAGCEAASAAAPAALWREAAGAAASAEREAPATAVAGDGDNGSGLRREPRAADDFDDDEGEEEDEAAAAAAAAAIGYRDNLLLTDGLLTNGFHSCESDDDDRTSHASSSDWTPRPRIGPYTFVQQHLMIGTDPRTILKDLLPETIPPPELDDMTLWQIVINILSEPPKRKKRKDINTIEDAVKLLQECKKIIVLTGAGVSVSCGIPDFRSRDGIYARLAVDFPDLPDPQAMFDIEYFRKDPRPFFKFAKEIYPGQFQPSLCHKFIALSDKEGKLLRNYTQNIDTLEQVAGIQRILQCHGSFATASCLICKYKVDCEAVRGDIFNQVVPRCPRCPADEPLAIMKPEIVFFGENLPEQFHRAMKYDKDEVDLLIVIGSSLKVRPVALIPSSIPHEVPQILINREPLPHLHFDVELLGDCDVIINELCHRLGGEYAKLCCNPVKLSEITEKPPRPQKELVHLSELPPTPLHISEDSSSPERTVPQDSSVIATLVDQATNNNVNDLEVSESSCVEEKPQEVQTSRNVENINVENPDFKAVGSSTADKNERTSVAETVRKCWPNRLAKEQISKRLEGNLSSSSCGSNSDSGTCQSPSLEEPLEDESEIEEFYNGLEDDTERPECAGGSGFGADGGDQEVVNEAIATRQELTDVNYPSDKS",deacetylase activity against Ac-p53,[6],did not have any deacetylase activity
same,deacetylase activity against native Ac-histone H3,[12],did not have any deacetylase activity
same,deacetylation of p53 in vivo,[13],"WT Sirt1, but not ΔESA Sirt1, was able to deacetylate p53"
same,suppression of p53 target gene expression,[14],failed to suppress the expression of p53 target genes
same,co-immunoprecipitation with Flag-p65,[15],did so very poorly
same,binding to GST-Ac-p53,[16],bound poorly to GST-Ac-p53 compared to full-length Sirt1
same,interaction with Ac-H3,[17],significantly weakened the interaction
same,interaction with Ac-H4,[18],significantly weakened the interaction
